What was measured:
[1] = system: A375 and SKMEL5 parental cells; test: MTS viability of parental BRAF-mutant melanoma cells under PLX4032; assay type: cell-based; settings: concentrations in which PLX-R derivative lines grew
[2] = system: melanoma cell lines with NRAS mutations (SBcl2, FM6, SKMEL2, WM1366, WM1361A, WM852); test: MTS cell survival assay in NRAS-mutant melanoma lines; assay type: cell-based; settings: 24, 48, 72 hr
Outline: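 Cell lines carrying NRAS Q61 mutations (SBcl2, FM6, SKMEL2, WM1366, WM1361A, WM852) exposed to test compounds at 2 or 5 µM, or 0.2 or 0.5 µM (0.1 and 2 µM also in SBcl2). MTS read at 24, 48 and 72 hr. Controls: DMSO vehicle and 2 µM negative control compound. Mean of triplicates ± SD; p versus DMSO at 72 hr.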

PKCδ = PKCδ (Homo sapiens, UniProt Q05655); test: In vitro kinase assay, PKCδ; assay type: biochemical
PKCδ, sequence (Q05655 whole entry, the tested form may be a part): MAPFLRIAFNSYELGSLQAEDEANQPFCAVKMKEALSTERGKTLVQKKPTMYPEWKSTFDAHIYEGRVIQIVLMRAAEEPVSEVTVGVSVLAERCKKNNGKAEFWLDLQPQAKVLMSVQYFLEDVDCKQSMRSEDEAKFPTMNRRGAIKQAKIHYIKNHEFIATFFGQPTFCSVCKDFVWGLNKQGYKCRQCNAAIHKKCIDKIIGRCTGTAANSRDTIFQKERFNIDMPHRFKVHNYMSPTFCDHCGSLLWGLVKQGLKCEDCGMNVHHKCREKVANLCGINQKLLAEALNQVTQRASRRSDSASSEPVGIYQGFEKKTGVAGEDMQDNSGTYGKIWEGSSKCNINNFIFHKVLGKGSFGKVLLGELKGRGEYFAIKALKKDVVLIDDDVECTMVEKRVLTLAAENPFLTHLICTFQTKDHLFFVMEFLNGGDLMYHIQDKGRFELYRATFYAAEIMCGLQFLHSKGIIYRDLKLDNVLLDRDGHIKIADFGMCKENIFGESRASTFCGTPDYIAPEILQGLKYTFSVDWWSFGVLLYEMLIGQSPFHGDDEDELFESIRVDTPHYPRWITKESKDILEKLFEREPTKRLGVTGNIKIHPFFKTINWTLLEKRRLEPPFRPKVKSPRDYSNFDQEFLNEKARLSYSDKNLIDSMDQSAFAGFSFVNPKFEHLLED

SBcl2 cells = test: DNA fragmentation; assay type: cell-based; settings: 24 hr
Outline: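 SBcl2 cells treated 24 hr with test compound (5 or 0.5 µM) alone, or at 0.5 µM together with pan-caspase inhibitor Z-VAD-FMK (100 µM). Sub-G1 (fragmented DNA) fraction measured by flow cytometry. Mean of duplicates with SD.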

[3] = cited from earlier work
mice = settings: administered orally or intraperitoneally to mice; cited from earlier work
[4] = system: cancer cells with activation of RAS or RAS signaling; test: "Ras-specific" cytotoxicity
SBcl2 melanoma cells = test: Clonogenic colony assay; assay type: cell-based; settings: SBcl2, 1 µM, 48 hr of drug exposure, then 8 days without inhibitor
Outline: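 SBcl2 cells exposed to test compound at 1 µM for 0, 12, 24 or 48 hr. Equal numbers of viable cells from each condition then replated at low density and grown 8 days in inhibitor-free medium. Colony-forming ability compared across exposure times.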

[5] = system: normal primary cells or cell lines; settings: at the concentrations employed herein; cited from earlier work
[6] = system: caspase 3/7 in SBcl2 cells; test: Caspase 3/7 activity assay; assay type: cell-based; settings: SBcl2, 5 µM, 24 hr
[7] = system: MKK4-JNK-H2AX pathway in SBcl2 cells; test: Immunoblot analysis of JNK pathway signaling; assay type: cell-based; settings: pre-treatment 50 µM, data not shown

For `CCCS(=O)(=O)Nc1ccc(F)c(C(=O)c2c[nH]c3ncc(-c4ccc(Cl)cc4)cc23)c1F` [PLX4032, vemurafenib], the “Cytotoxicity to parental cells” value [1] was “cytotoxic”.

In the case of `CC(=O)c1c(O)c(C)c(O)c(Cc2c(O)c3c(c(C(=O)/C=C/c4ccccc4)c2O)OC(C)(C)C=C3)c1O` [Rottlerin, rottlerin], the “Cell proliferation (MTS)” value ([2]; 2 µM) is reported as “intermediate inhibitory effects”, the “Cell proliferation (MTS)” value ([2]; 5 µM) is reported as “consistently inhibited proliferation of all cell lines” and the IC50 (PKCδ; PKCδ IC50, in vitro kinase assay) is reported as 3 to 5 µM. For the same compound, the “PKCδ/PKCα Selectivity” value (PKCδ; PKCδ over PKCα) was 28-fold, the “Proportion of sub-G1 population (fragmented DNA)” value (SBcl2 cells; SBcl2, 5 µM) was “significantly higher” and the Aqueous solubility [3] was “moderate”. For the same compound, the Tolerability (mice) was “well-tolerated”, the “"Ras-specific" Cytotoxicity” value [4] was 3 to 5 µM and the “Reduction in the number of colonies” value (SBcl2 melanoma cells) was “approximately 40 fold”. The “Cytostatic or cytotoxic effect on normal cells” value [5] was “not cytostatic or cytotoxic” and the “Increase in caspase 3/7 activity vs vehicle (DMSO)” value [6] was 5 fold.

For “carbobenzoxy-valyl-alanyl-aspartyl-[Omethyl]-fluoromethylketone [Z-VAD-FMK]”, the “B106-induced DNA fragmentation” value (SBcl2 cells; SBcl2 pretreated with 100 µM, B106 0.5 µM) was “significantly abrogated” and the “B106-induced caspase 3 cleavage (immunoblot)” value [7] was “prevented”.
